This is an account of results in article PMC5733704 (Bioorganic & medicinal chemistry, 2017).

≈ marks a conversion by molar mass, not a printed value. Entries after “also recorded” stand apart in the source; their conditions may differ.

One may read the IC50 as the concentration needed to halve the response being measured. A higher IC50 goes with a need for much substance. The MIC is the smallest concentration in the dilution series that meets the test's criterion for growth inhibition.

Assay [1] concerns the target AbFabI (Acinetobacter baumannii, UniProt A0ABX6CD96). The experiment in a line: AbFabI enzyme inhibition, NADH fluorescence IC50 assay. Type of assay: biochemical. Particulars: for IC50: IC50 against AbFabI, 200 nM AbFabI, 300 μM crotonyl-CoA, 200 μM NADH; for fold higher AbFabI IC50 than compound 23: relative to compound 23.
Assay [2] relates to A. baumannii strain 2208. Put plainly: Checkerboard MIC with polymixin B nonapeptide against A. baumannii strain 2208. Type of assay: cell-based.
Assay [3] concerns MDR A. baumannii. The experiment in a line: Checkerboard MIC with colistin against MDR A. baumannii. It counts as cell-based.
The test system of assay [4] is S. aureus. Put plainly: MIC against S. aureus, stated across the strains tested. It counts as cell-based. Particulars: Staphylococcus aureus, read-out: MIC in S. aureus (across strains tested), in μM.
The target in assay [5] is T1, SaFabI (Staphylococcus aureus, UniProt Q6GI75).
T1 sequence (Q6GI75 1-256): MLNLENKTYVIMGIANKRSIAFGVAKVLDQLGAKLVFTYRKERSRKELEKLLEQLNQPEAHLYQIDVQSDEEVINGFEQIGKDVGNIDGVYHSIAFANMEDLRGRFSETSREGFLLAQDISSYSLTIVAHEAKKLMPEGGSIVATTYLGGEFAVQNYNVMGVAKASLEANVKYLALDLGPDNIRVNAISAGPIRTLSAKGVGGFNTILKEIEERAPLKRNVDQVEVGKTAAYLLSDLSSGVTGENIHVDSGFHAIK
The experiment in a line: SaFabI enzyme inhibition, NADPH fluorescence IC50 assay. It counts as biochemical. Conditions: for fold improvement in SaFabI IC50 compared to compound 1: relative to compound 1; for fold less potent than compound 8 (SaFabI IC50): relative to compound 8. The method in brief: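 NADPH fluorescence was read at 340/460 nm. Test compound ranged 0.4 nM–200 μM. Percent inhibition came from 10-min slopes versus DMSO control. At least two independent runs, each in duplicate. Interference was checked before substrate addition.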

Assay [6] deals with A. baumannii strain 2208. Put plainly: Checkerboard MIC with colistin against A. baumannii strain 2208. It counts as cell-based.
Assay [7] concerns E. coli strain BW25113 ΔTolC. The experiment in a line: MIC, microbroth dilution, E. coli efflux pump mutant. Type of assay: cell-based. Conditions: Escherichia coli, BW25113, read-out: MIC E. coli TolC- strain, in μM. (Dilution methods test growth across graded concentrations, often in twofold steps.)
Assay [8] has as its system S. aureus strain RN4220 overexpressing SaFabI. Put plainly: MIC, microbroth dilution, S. aureus RN4220 overexpressing SaFabI. Particulars: versus native strain RN4220; 4-fold or higher indicates on-target. It counts as cell-based.
For assay [9] the test system is unchanged. Conditions: control; cited from earlier work.

For `O=C(Cc1ccccc1Cl)N1CCC(c2ccccc2)C1` (stereo not drawn) [Compound 1], in assay [1], the IC50 is under 10 µM. The Effect result in [2] and in assay [3] was “Synergy” each time. In assay [4], the MIC lay in the range of 42 to 84 µM (≈ 12.6 to 25.2 µg/mL).

Take `O=C(Cc1ccccc1F)N1CCC(c2ccccc2)C1` (stereo not drawn) [Compound 2]: in assay [5], the “fold improvement in SaFabI IC50 compared to compound 1” value was determined as 2 fold. Also, in [1], the IC50 was under 10 µM. As for `COc1ccccc1C1CCN(C(=O)Cc2ccccc2F)C1` (stereo not drawn) [Compound 3], the “fold less potent than compound 8 (SaFabI IC50)” value in assay [5] turned out to be 9 fold. As for `O=C(Cc1cccc(F)c1F)N1CCC(c2ccccc2)C1` (stereo not drawn) [Compound 4], the IC50 in [1] is under 10 µM. For `COc1ccccc1C1CCN(C(=O)Cc2cccc(F)c2F)C1` (stereo not drawn) [Compound 5], the “fold less potent than compound 8 (SaFabI IC50)” value in [5] is on record as 6 fold. Consider `O=C(Cc1c(F)cccc1F)N1CCC(c2ccccc2)C1` (stereo not drawn) [Compound 6], for which the “fold improvement in SaFabI IC50 compared to compound 1” value in assay [5] is listed as 5 fold. The same molecule registered an IC50 in assay [1] of under 10 µM. For the molecule `COc1ccccc1C1CCN(C(=O)Cc2c(F)cccc2F)C1` (stereo not drawn) [Compound 7], the “fold poorer SaFabI inhibitory activity compared to compound 6” value in assay [5] (relative to compound 6) is given as about 3 fold. The “fold less potent than compound 8 (SaFabI IC50)” value in [5] was 11 fold. Further, the IC50 in assay [1] is under 10 µM. Also, the Effect result in assay [6] is on record as “excellent synergy”. `COc1ccccc1C1CCN(C(=O)Cc2ccccc2Cl)C1` (stereo not drawn) [Compound 8] registered an IC50 in assay [1] of under 10 µM. Also, the Effect entry in [3] was “Synergy”. Turning to `COc1ccc(C2CCN(C(=O)Cc3ccccc3Cl)C2)cc1` (stereo not drawn) [Compound 9], the “fold less potent than compound 8 (SaFabI IC50)” value in assay [5] is 25 fold.

With `O=C(Cc1ccccc1Cl)N1CCC(c2ccccn2)C1` (stereo not drawn) [Compound 10], the Effect entry in assay [6] is on record as “did not show synergistic behavior; also recorded: No synergy/Synergy”. On the same count and under the same terms, then `O=C(Cc1ccccc1Cl)N1CCC(c2nccs2)C1` (stereo not drawn) [Compound 11], with “did not show synergistic behavior; also recorded: No synergy”.

In [1], `O=C(Cc1ccccc1Cl)N1CCC(c2ccc3c(c2)OCO3)C1` (stereo not drawn) [Compound 12] had an IC50 of under 10 µM. The “fold change in AbFabI IC50 compared to compound 1” value in assay [1] (relative to compound 1) fell in the range of 2 to 3 fold. In addition, in assay [3], the Effect entry is “Synergy”.

In the case of `CC(C)S(=O)(=O)c1ccc(CC(=O)N2CCC(c3ccc4c(c3)OCO4)C2)cc1` (stereo not drawn) [Compound 22], the “SaFabI enzyme inhibitory activity (in words)” value in assay [5] is “not tolerated”. Moreover, in assay [1], the “AbFabI enzyme inhibitory activity (in words)” value is “loss in activity”. As to `CC(=O)Nc1ccc(/C=C/C(=O)N2CCC(c3ccccc3)C2)cn1` (stereo not drawn) [Compound 23], in assay [6], the Effect entry is “did not show synergistic behavior; also recorded: No synergy”. Take `COc1ccccc1C1CCN(C(=O)/C=C/c2ccc(NC(C)=O)nc2)C1` (stereo not drawn) [Compound 24]: in assay [1], the IC50 was under 10 µM. The minimum inhibitory concentration (MIC) in assay [7] worked out at 2 µM (≈ 0.731 µg/mL). Moreover, the Effect result in [2] and in assay [3] was “Synergy” each time. In the case of `CC(=O)Nc1ccc(/C=C/C(=O)N2CCC(c3ccc4c(c3)OCO4)C2)cn1` (stereo not drawn) [Compound 26], the Effect result in assay [6] is reported as “did not show synergistic behavior; also recorded: No synergy”. With `CC(=O)Nc1ccc(/C=C/C(=O)N2CCC(c3nccs3)C2)cn1` (stereo not drawn) [Compound 27], in assay [1], the “fold higher AbFabI IC50 than compound 23” value is on record as 15 to 40 fold. The Effect result in [6] is reported as “did not show synergistic behavior; also recorded: No synergy”. For `CC(=O)Nc1ccc(/C=C/C(=O)N2CCC(c3ccccn3)C2)cn1` (stereo not drawn) [Compound 28] the same measures were 15 to 40 fold and “did not show synergistic behavior; also recorded: No synergy”. `COc1ccccc1C1CCN(C(=O)/C=C/c2ccc(NC(C)=O)cc2)C1` (stereo not drawn) [Compound 29]: the “SaFabI enzyme inhibitory activity (in words)” value in [5] is “complete loss in enzyme inhibitory activity”. Moreover, in assay [1], the “AbFabI enzyme inhibitory activity (in words)” value is reported as “complete loss in enzyme inhibitory activity”.

With `O=C(N[C@H](CO)[C@H](O)c1ccc([N+](=O)[O-])cc1)C(Cl)Cl` [chloramphenicol], the “fold increase in MIC with S. aureus strain overexpressing SaFabI” value in assay [8] is “remained unchanged”.

For the molecule `CC[C@H]1OC(=O)[C@H](C)[C@@H](O[C@H]2C[C@@](C)(OC)[C@@H](O)[C@H](C)O2)[C@H](C)[C@@H](O[C@@H]2O[C@H](C)C[C@H](N(C)C)[C@H]2O)[C@](C)(O)C[C@@H](C)C(=O)[C@H](C)[C@@H](O)[C@]1(C)O` [erythromycin], in [8], the “fold increase in MIC with S. aureus strain overexpressing SaFabI” value was “remained unchanged”. Same read-out and setting: as for `CN[C@@H]1[C@H](O[C@H]2[C@H](O[C@H]3[C@H](O)[C@@H](O)[C@H](N=C(N)N)[C@@H](O)[C@@H]3N=C(N)N)O[C@@H](C)[C@]2(O)C=O)O[C@@H](CO)[C@H](O)[C@H]1O` [streptomycin], the entry is “remained unchanged”. Still for that read-out and setting: as for `CN(C)[C@@H]1C(O)=C(C(N)=O)C(=O)[C@@]2(O)C(O)=C3C(=O)c4c(O)cccc4[C@@](C)(O)[C@H]3C[C@@H]12` [tetracycline], the entry is “remained unchanged”. With `Oc1cc(Cl)ccc1Oc1ccc(Cl)cc1Cl` [triclosan], the “fold increase in MIC with S. aureus strain overexpressing FabI” value in assay [9] is on record as 8 fold.
